Laboratory results: ChEMBL document CHEMBL1154729, “Discovery of novel antitubercular 2,10-dihydro-4aH-chromeno[3,2-c]pyridin-3-yl derivatives” (Eur J Med Chem, 2010)
Converted amounts (≈) assume the structure as drawn.

Test system: Mycobacterium tuberculosis
Assay: Antimycobacterial activity against multidrug-resistant Mycobacterium tuberculosis by agar dilution method
Format: functional
Method in brief: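 Agar dilution MIC on Middlebrook 7H11 agar supplemented with OADC, following NCCLS-like procedure; determined in duplicate.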

Going from `Cc1ccc2ccc(C(=O)NCC3=C[C@@H]4Oc5ccccc5C(=O)C4=CN3c3ncccc3C)cc2c1` to `Cc1cccnc1N1C=C2C(=O)c3ccccc3O[C@H]2C=C1CNC(=O)c1ccc2ccccc2c1`, the MIC rises from 0.13 µM (≈ 0.0634 µg/mL) to 0.42 µM (≈ 0.199 µg/mL) (3.2-fold).

Compared with `Cc1cccnc1N1C=C2C(=O)c3ccccc3O[C@H]2C=C1CNC(=O)c1cccc(Cl)c1`, `Cc1cccnc1N1C=C2C(=O)c3ccccc3O[C@H]2C=C1CNC(=O)c1ccc(Cl)cc1` is 2-fold higher in MIC: 1.7 µM (≈ 0.778 µg/mL) for the first, 3.4 µM (≈ 1.56 µg/mL) for the second.

Compared with `O=C(NCC1=C[C@@H]2Oc3ccccc3C(=O)C2=CN1c1ncc(Br)cc1Br)c1ccc(Cl)cc1`, `CCc1ccc(C(=O)NCC2=C[C@@H]3Oc4ccccc4C(=O)C3=CN2c2ncc(Br)cc2Br)cc1` is 2.3-fold lower in MIC: 2.95 µM (≈ 1.77 µg/mL) for the first, 1.3 µM (≈ 0.774 µg/mL) for the second.

Compared with `Cc1ccc(C(=O)NCC2=C[C@@H]3Oc4ccccc4C(=O)C3=CN2c2ncccc2C)cc1`, `Cc1cccnc1N1C=C2C(=O)c3ccccc3O[C@H]2C=C1CNC(=O)c1ccc(F)cc1` is 4-fold higher in MIC: 1.78 µM (≈ 0.779 µg/mL) for the first, 7.09 µM (≈ 3.13 µg/mL) for the second.

Going from `O=C(NCC1=C[C@@H]2Oc3ccccc3C(=O)C2=CN1c1ncc(Br)cc1Br)c1ccc2ccccc2c1` to `Cc1ccc2ccc(C(=O)NCC3=C[C@@H]4Oc5ccccc5C(=O)C4=CN3c3ncc(Br)cc3Br)cc2c1`, the MIC falls from 5.04 µM (≈ 3.11 µg/mL) to 0.61 µM (≈ 0.385 µg/mL) (8.3-fold).

Compared with `CCc1ccc(C(=O)NCC2=C[C@@H]3Oc4ccccc4C(=O)C3=CN2c2ncccc2C)cc1`, `COc1ccc(C(=O)NCC2=C[C@@H]3Oc4ccccc4C(=O)C3=CN2c2ncccc2C)cc1` is 49-fold higher in MIC: 0.07 µM (≈ 0.0316 µg/mL) for the first, 3.44 µM (≈ 1.56 µg/mL) for the second.

Going from `O=C(NCC1=C[C@@H]2Oc3ccccc3C(=O)C2=CN1c1ncc(Br)cc1Br)c1cccc(Cl)c1` to `O=C(NCC1=C[C@@H]2Oc3ccccc3C(=O)C2=CN1c1ncc(Br)cc1Br)c1ccc(Cl)c(Cl)c1`, the MIC rises from 2.6 µM (≈ 1.56 µg/mL) to 4.91 µM (≈ 3.12 µg/mL) (1.9-fold).

Compared with `Cc1cccnc1N1C=C2C(=O)c3ccccc3O[C@H]2C=C1CNC(=O)c1ccccc1`, `NNC(=O)c1ccncc1` [ISONIAZID] is 12-fold higher in MIC: 3.68 µM (≈ 1.56 µg/mL) for the first, 45.6 µM (≈ 6.25 µg/mL) for the second.

First: CC[C@@H](CO)NCCN[C@@H](CC)CO [ETHAMBUTOL]
Second: CO[C@H]1/C=C/O[C@@]2(C)Oc3c(C)c(O)c4c(O)c(c(/C=N/N5CCN(C)CC5)c(O)c4c3C2=O)NC(=O)/C(C)=C\C=C\[C@H](C)[C@H](O)[C@@H](C)[C@@H](O)[C@@H](C)[C@H](OC(C)=O)[C@@H]1C [RIFAMPIN]
The MIC of the first is 32-fold higher: 122 µM (≈ 25 µg/mL) for the first, 3.79 µM (≈ 3.12 µg/mL) for the second.

Test system: not listed separately
Assay: Selectivity index, ratio of IC50 for african green monkey Vero cells to MIC for multidrug-resistant Mycobacterium tuberculosis
Format: functional

With `CCc1ccc(C(=O)NCC2=C[C@@H]3Oc4ccccc4C(=O)C3=CN2c2ncccc2C)cc1` the “Selectivity Index” value was 1977.
